From paper PMC4981430 (Neuropharmacology, 2016)
Like-named read-outs stand apart in the source and are kept apart here.

Key:
[1] = target: T1, α1β2γ2 GABAARs (Rattus norvegicus, UniProt P18508+P62813); assay: [3H]flunitrazepam binding to membranes of transfected HEK293 cells, α1β2γ2
[2] = target: T2, α2β3γ2 GABAARs (Rattus norvegicus, UniProt P18508+P23576); assay: [3H]flunitrazepam binding to membranes of transfected HEK293 cells, α2β3γ2
[3] = target: T1, α1β2γ2 GABAARs; assay: Whole-cell patch-clamp, potentiation of GABA; format: cell-based; conditions: for Emax: HEK293, read-out: Electrophysiology Emax (potentiation)
[4] = target: T2, α2β3γ2 GABAARs; assay: Whole-cell patch-clamp, potentiation of GABA; format: cell-based; conditions: for Emax: HEK293, read-out: Electrophysiology Emax (potentiation)
[5] = target: α3β3γ2 GABAARs (Rattus norvegicus, UniProt P18508+P20236); assay: Whole-cell patch-clamp, potentiation of GABA; format: cell-based
[6] = target: α5β2γ2 GABAARs (Rattus norvegicus, UniProt P18508+P19969); assay: Whole-cell patch-clamp, potentiation of GABA; format: cell-based; conditions: for Emax: HEK293, read-out: Electrophysiology Emax (potentiation)
[7] = test system: α1β2γ2, α2β3γ2, α3β3γ2 and α5β2γ2 GABAARs; assay: Whole-cell patch-clamp in HEK293 cells, statements across the GABAAR subtypes; format: cell-based, rat; conditions: up to 3 μM for DZP, and 20 μM for CBZ and NDMC
[8] = test system: human GABAARs; conditions: human GABAARs in Xenopus laevis oocytes; ref Hammer et al., 2015; cited from earlier work
[9] = test system: CCI model of neuropathic pain, mechanical hyperalgesia; assay: Mechanical hyperalgesia; format: in vivo, mouse; conditions: GABAAR α1(H→R) point-mutated mice, von-Frey filament stimulation, p.o.
Procedure, shortened: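 Left sciatic nerve constricted proximal to the trifurcation with three loose 5-0 silk ligatures. Mice 7–10 weeks old, both sexes, wild-type or α1(H→R) point-mutated, tested blinded 7–14 days later. Dosing p.o. as a suspension in 0.9% saline/1% Tween80. Paw withdrawal threshold measured with electronic von Frey filament #7, 3–4 readings per time point. Expressed as %MPE using pre-CCI and pre-drug thresholds.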

[10] = test system: locomotor activity of mice; assay: Locomotor activity in the open field test; format: in vivo, mouse
[11] = test system: recombinant α2β3γ2 GABAARs; conditions: cited from earlier work; for Potentiation of recombinant α2β3γ2 GABAARs, relative to chlordiazepoxide: % of that of chlordiazepoxide, ref Atack et al.

T1 sequence (P62813 28-455): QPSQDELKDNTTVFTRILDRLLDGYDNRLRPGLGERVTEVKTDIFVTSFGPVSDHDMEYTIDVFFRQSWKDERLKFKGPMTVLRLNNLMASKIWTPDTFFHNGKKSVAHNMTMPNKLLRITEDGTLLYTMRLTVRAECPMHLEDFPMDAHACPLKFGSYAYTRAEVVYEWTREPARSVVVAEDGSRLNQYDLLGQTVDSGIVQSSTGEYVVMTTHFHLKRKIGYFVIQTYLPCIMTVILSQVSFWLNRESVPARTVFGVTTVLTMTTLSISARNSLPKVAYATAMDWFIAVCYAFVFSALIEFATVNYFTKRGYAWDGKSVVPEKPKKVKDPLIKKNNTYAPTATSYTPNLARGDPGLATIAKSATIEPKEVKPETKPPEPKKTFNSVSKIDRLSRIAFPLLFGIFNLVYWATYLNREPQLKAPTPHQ
T1 sequence (P63138 25-474 partner limits assumed): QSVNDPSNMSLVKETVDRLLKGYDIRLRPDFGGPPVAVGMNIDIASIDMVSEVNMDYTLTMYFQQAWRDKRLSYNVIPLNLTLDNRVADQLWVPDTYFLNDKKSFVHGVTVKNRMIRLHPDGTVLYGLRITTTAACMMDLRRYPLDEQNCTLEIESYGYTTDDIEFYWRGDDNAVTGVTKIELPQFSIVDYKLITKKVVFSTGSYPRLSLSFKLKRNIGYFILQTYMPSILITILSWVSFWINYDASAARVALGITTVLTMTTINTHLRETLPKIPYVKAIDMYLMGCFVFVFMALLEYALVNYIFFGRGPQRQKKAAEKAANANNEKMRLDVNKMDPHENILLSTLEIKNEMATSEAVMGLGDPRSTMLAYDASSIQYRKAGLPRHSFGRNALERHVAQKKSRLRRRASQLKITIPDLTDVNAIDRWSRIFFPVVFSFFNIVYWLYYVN
T1 sequence (P18508 39-466): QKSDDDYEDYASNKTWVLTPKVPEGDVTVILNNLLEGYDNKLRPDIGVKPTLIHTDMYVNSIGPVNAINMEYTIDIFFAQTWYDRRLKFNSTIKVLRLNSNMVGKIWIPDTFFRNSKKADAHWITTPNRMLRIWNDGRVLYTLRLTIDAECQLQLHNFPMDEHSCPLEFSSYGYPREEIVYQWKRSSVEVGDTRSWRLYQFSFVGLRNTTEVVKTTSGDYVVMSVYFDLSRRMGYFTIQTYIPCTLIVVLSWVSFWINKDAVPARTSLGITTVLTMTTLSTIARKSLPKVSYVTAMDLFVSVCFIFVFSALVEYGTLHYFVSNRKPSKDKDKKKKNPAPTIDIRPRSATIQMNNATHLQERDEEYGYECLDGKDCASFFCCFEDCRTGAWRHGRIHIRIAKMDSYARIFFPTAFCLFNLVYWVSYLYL
T2 sequence (P23576 29-451): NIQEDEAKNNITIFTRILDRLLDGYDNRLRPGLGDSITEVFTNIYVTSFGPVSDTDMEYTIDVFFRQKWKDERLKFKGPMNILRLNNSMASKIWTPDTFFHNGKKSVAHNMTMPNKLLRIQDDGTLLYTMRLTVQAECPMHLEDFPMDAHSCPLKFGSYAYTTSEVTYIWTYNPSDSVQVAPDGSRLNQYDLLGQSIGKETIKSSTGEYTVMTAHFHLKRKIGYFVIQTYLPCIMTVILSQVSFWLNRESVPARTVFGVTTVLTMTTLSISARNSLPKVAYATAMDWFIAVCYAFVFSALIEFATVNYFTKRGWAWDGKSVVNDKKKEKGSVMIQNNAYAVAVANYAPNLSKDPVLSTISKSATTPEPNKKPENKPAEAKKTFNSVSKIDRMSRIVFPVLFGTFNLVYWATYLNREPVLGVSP
T2 sequence (P63079 26-473 partner): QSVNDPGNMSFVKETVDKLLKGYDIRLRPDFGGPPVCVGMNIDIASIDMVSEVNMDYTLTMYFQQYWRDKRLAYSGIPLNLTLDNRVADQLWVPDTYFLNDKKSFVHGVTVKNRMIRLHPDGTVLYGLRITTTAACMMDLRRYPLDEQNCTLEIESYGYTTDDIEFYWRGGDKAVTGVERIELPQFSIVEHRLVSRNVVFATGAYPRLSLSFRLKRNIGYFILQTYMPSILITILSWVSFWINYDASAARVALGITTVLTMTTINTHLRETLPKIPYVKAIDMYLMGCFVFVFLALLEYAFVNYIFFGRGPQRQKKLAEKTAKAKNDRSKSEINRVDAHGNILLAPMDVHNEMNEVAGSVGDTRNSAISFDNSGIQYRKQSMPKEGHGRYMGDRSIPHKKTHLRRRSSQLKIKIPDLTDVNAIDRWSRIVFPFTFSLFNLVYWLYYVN
T2 sequence (P18508 39-466): as the sequence (P18508 39-466) above
Chain of α5β2γ2 GABAARs (P19969 32-464 limits assumed): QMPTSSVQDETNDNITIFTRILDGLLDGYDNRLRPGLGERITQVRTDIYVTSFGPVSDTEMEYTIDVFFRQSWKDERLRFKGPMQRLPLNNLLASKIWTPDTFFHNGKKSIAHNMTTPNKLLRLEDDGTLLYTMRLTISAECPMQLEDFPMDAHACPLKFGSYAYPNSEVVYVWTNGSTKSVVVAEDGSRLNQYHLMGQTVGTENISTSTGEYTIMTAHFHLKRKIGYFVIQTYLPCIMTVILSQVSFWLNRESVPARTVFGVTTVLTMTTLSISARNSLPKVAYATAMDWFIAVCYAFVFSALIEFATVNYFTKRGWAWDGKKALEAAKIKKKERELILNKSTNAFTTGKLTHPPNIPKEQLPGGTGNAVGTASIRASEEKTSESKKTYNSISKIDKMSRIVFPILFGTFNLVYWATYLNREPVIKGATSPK
Chain of α5β2γ2 GABAARs (P63138 25-474 partner limits assumed): as the sequence (P63138 25-474 partner limits assumed) above
Chain of α5β2γ2 GABAARs (P18508 39-466): as the sequence (P18508 39-466) above
Chain of α3β3γ2 GABAARs (P20236 29-493): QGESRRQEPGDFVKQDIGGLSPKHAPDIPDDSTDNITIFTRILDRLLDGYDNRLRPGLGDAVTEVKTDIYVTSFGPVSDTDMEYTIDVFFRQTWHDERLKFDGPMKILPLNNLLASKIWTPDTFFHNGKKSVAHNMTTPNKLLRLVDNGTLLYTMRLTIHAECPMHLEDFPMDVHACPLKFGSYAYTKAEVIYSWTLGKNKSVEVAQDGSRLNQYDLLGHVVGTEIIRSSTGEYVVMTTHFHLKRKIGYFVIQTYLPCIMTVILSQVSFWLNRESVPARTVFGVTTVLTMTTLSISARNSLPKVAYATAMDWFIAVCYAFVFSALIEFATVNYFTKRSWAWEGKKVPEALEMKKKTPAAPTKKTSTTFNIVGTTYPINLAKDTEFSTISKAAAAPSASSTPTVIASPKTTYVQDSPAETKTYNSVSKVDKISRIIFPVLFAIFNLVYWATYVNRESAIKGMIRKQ
Chain of α3β3γ2 GABAARs (P63079 26-473 partner): as the sequence (P63079 26-473 partner) above
Chain of α3β3γ2 GABAARs (P18508 39-466): as the sequence (P18508 39-466) above

CN1C(=O)CC(=O)N(c2ccccc2)c2cc(Cl)ccc21 [CBZ, clobazam]
IC50 [1]: 430 ± 130 nM | IC50 [2]: 390 ± 80 nM | EC50 [3]: 610 ± 200 nM | Emax [3]: 171 ± 17% | EC50 [4]: 390 ± 190 nM | Emax [4]: 134 ± 16% | α2/α1 selectivity ([4]; determined as Emax(α2)/Emax(α1)): 0.78 ± 0.12 | EC50 [5]: 1100 ± 320 nM | EC50 [6]: 500 ± 120 nM | Emax [6]: 157 ± 11% | Direct activation of GABAAR currents [7]: did not directly activate GABAAR currents | α2/α1 selectivity ratio [8]: 1.02 ± 0.05

CN1C(=O)CN=C(c2ccccc2)c2cc(Cl)ccc21 [DZP, diazepam]
Emax [3]: 141 ± 17% | Emax [4]: 123 ± 11% | Electrophysiology Emax (potentiation) ([5]; α3β3γ2, GABA at EC10, mean ± SD): 227 ± 15% | Emax [6]: 100 ± 6.4% | Direct activation of GABAAR currents [7]: did not directly activate GABAAR currents | ED50 antihyperalgesia [9]: 3.4 ± 1.3 mg/kg | Dose at which reduction in locomotor activity reached statistical significance ([10]; 129X1/SvJ mice, p.o., 72-120 min): ≥ 10 mg/kg | Effect on locomotor activity ([10]; C57BL/6J mice, 3, 10 and 30 mg kg−1 p.o., 72-120 min): dose-dependent reduction in locomotor activity | Dose at which reduction in locomotor activity reached statistical significance ([10]; C57BL/6J mice, p.o., 72-120 min): 1 mg/kg | Effect on locomotor activity in HRRR mice ([10]; HRRR triple point-mutated mice (only α1GABAARs BDZ-sensitive), 3–10 mg kg−1 p.o.): completely suppressed | Effect on locomotor activity in RHRR mice ([10]; RHRR triple point-mutated mice (only α2GABAARs BDZ-sensitive), p.o.): increased locomotion | Dose reducing locomotor activity in RRRR mice ([10]; quadruple point-mutated RRRR mice, p.o.): ≥ 30 mg/kg | ED50 sedation ([10]; triple (H→R) point-mutated mice, only α1GABAARs BDZ-sensitive, p.o.): 0.59 ± 0.08 mg/kg

Cn1ncnc1COc1nn2c(-c3cc(F)ccc3F)nnc2cc1C(C)(C)C [L-838,417]
Potentiation of recombinant α2β3γ2 GABAARs ([11]; ref McKernan et al., 2000): about 40%

CCn1ncnc1COc1nn2c(-c3ccccc3F)nnc2cc1C(C)(C)C [TPA023, 7-(1,1-Dimethylethyl)-6-(2-ethyl-2H-1,2,4-triazol-3-ylmethoxy)-3-(2-fluor ophenyl)-1,2,4-triazolo[4,3-b]pyridazine]
Potentiation of recombinant α2β3γ2 GABAARs, relative to chlordiazepoxide [11]; 2006: 11%

CC(C)(O)c1cnn2c(-c3ccc(F)c(-c4c(F)cccc4C#N)c3)cnc2n1 [TPA023B]
Potentiation of recombinant α2β3γ2 GABAARs, relative to chlordiazepoxide [11]; 2011: 38%
